In paper PMC3796951 (Psychopharmacology, 2012):
pKi: −log10 of the molar value. Counter-ions that a name gives are not always drawn. Like-named read-outs stand apart in the source and are kept apart here.

Tests used:
D3 = D3 (Rattus norvegicus, UniProt P19020); assay: Radioligand binding
M2 = M2 (Homo sapiens, UniProt P08172); assay: Radioligand binding
MOR = MOR (Homo sapiens, UniProt P35372); assay: Radioligand binding
β3 = β3 (Homo sapiens, UniProt P13945); assay: Radioligand binding
humans = conditions: hallucinogenic activity, parenteral ref Shulgin and Shulgin 1997; cited from earlier work
DAT = DAT (Homo sapiens, UniProt Q01959); assay: Radioligand binding
M5 = M5 (Homo sapiens, UniProt P08912); assay: Radioligand binding
sigma-1 = sigma-1 (Homo sapiens, UniProt Q99720); assay: Radioligand binding
H1 = H1 (Homo sapiens, UniProt P35367); assay: Radioligand binding
Male Sprague–Dawley rats = assay: Behavioral Pattern Monitor; assay type: in vivo, rat
Procedure, shortened: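 Male Sprague–Dawley rats (250–275 g at arrival), pair-housed under a reverse 12-h light–dark cycle, were handled the day before testing and were naïve to the BPM. Pargyline (0 or 10 mg/kg) was given 20 min before the test compound; all dosing was s.c. at 1 ml/kg, n=7–8. Ten min after dosing, rats were placed in the BPM and monitored for 60 min in darkness. Crossings between eight sectors were counted in 10-min bins, and spatial d was derived from X–Y paths.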

α2C = α2C (Homo sapiens, UniProt P18825); assay: Radioligand binding
α1D = α1D (Homo sapiens, UniProt P25100); assay: Radioligand binding
Sigma-2 = Sigma-2 (Rattus norvegicus, UniProt Q5U3Y7); assay: Radioligand binding
NET = NET (Homo sapiens, UniProt P23975); assay: Radioligand binding
M3 = M3 (Homo sapiens, UniProt P20309); assay: Radioligand binding
α1A = α1A (Homo sapiens, UniProt P35348); assay: Radioligand binding
D1 = D1 (Homo sapiens, UniProt P21728); assay: Radioligand binding
α2A = α2A (Homo sapiens, UniProt P08913); assay: Radioligand binding
KOR = KOR (Homo sapiens, UniProt P41145); assay: Radioligand binding
EP4 = EP4 (Homo sapiens, UniProt P35408); assay: Radioligand binding
EP3 = EP3 (Homo sapiens, UniProt P43115); assay: Radioligand binding
SERT = SERT (Homo sapiens, UniProt P31645); assay: Radioligand binding
DOR = DOR (Homo sapiens, UniProt P41143); assay: Radioligand binding
M1 = M1 (Homo sapiens, UniProt P11229); assay: Radioligand binding
M4 = M4 (Homo sapiens, UniProt P08173); assay: Radioligand binding
α1B = α1B (Homo sapiens, UniProt P35368); assay: Radioligand binding
β2 = β2 (Homo sapiens, UniProt P07550); assay: Radioligand binding
H3 = H3 (Homo sapiens, UniProt Q9Y5N1); assay: Radioligand binding
D2 = D2 (Homo sapiens, UniProt P14416); assay: Radioligand binding
[1] = molecular target: [3H]DOB-labeled 5-HT2A receptors; conditions: [3H]DOB-labeled 5-HT2A receptors (agonist high-affinity state) ref Egan et al. 2000; cited from earlier work
H4 = H4 (Homo sapiens, UniProt Q9H3N8); assay: Radioligand binding
D4 = D4 (Homo sapiens, UniProt P21917); assay: Radioligand binding
H2 = H2 (Homo sapiens, UniProt P25021); assay: Radioligand binding
D5 = D5 (Homo sapiens, UniProt P21918); assay: Radioligand binding
β1 = β1 (Homo sapiens, UniProt P08588); assay: Radioligand binding
5-HT2A receptor = conditions: higher affinity than 5-MeO-DMT ref Roth et al. 1997; Egan et al. 2000; cited from earlier work
MAOB = conditions: pargyline 10 mg/kg, s.c. ref Ortmann et al. 1984; cited from earlier work
MAOA = conditions: pargyline 10 mg/kg, s.c. ref Ortmann et al. 1984; cited from earlier work
[2] = Experiment 1, drug × time interaction, post hoc per 30-min block
[3] = read-out: Ki nM (±SEM), [3H]clonidine, cloned human receptor
[4] = read-out: Ki nM (±SEM), [3H]prazocin, cloned human receptor

H2, sequence (P25021 whole entry): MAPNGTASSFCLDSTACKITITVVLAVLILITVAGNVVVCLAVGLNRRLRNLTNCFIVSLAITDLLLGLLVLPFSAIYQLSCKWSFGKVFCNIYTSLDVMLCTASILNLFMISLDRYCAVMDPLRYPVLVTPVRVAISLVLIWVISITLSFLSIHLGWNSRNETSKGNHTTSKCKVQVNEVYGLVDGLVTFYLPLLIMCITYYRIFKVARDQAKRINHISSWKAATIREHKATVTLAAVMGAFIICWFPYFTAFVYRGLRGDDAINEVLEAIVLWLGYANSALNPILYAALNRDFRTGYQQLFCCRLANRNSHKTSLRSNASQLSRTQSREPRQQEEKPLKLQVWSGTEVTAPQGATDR
α2A, sequence (P08913 whole entry): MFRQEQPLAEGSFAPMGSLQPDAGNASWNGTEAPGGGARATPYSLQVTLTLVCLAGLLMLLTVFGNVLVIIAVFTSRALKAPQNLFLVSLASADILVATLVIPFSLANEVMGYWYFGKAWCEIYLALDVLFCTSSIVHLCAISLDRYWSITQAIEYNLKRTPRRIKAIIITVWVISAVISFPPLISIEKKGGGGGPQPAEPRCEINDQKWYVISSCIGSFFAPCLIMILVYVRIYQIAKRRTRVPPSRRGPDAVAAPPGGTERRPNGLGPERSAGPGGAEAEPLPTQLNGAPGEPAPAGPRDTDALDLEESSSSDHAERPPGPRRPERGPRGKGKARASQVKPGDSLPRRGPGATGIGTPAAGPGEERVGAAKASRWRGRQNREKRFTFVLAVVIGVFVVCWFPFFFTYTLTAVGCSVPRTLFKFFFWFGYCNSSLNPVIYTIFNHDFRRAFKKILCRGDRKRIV
α1D, sequence (P25100 whole entry): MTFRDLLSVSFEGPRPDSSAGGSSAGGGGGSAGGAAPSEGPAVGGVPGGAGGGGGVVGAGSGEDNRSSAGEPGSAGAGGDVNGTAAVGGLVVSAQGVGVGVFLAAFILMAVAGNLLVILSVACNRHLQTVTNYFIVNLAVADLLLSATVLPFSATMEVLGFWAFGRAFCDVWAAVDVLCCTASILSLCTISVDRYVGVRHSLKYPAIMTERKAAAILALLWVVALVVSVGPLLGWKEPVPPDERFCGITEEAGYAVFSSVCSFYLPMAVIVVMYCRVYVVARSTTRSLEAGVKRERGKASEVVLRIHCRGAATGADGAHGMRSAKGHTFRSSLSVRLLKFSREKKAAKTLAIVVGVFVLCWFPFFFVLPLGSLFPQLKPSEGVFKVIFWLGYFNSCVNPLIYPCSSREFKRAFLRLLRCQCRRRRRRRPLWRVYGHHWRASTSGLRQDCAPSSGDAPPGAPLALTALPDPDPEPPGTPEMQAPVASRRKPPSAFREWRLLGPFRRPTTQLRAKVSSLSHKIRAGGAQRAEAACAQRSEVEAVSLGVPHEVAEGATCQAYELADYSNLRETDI
H1, sequence (P35367 whole entry): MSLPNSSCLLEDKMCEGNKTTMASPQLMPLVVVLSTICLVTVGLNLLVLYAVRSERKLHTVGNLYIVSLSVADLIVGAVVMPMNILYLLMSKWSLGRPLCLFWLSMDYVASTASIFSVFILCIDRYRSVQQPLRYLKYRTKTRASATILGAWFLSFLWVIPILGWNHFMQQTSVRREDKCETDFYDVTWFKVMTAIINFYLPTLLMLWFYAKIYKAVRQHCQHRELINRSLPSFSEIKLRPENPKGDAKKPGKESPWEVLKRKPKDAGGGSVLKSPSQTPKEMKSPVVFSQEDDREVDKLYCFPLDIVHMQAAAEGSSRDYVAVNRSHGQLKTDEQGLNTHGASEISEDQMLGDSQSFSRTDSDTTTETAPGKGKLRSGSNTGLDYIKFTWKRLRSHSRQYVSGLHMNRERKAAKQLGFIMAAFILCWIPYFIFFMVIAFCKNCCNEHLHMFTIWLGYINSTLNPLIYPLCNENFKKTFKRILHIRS
Sigma-2, sequence (Q5U3Y7 whole entry): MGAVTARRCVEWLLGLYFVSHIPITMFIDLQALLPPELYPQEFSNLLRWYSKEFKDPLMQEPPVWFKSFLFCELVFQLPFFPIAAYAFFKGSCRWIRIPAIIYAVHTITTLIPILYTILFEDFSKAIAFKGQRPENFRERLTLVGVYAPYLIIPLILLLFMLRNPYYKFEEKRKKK
β2, sequence (P07550 whole entry): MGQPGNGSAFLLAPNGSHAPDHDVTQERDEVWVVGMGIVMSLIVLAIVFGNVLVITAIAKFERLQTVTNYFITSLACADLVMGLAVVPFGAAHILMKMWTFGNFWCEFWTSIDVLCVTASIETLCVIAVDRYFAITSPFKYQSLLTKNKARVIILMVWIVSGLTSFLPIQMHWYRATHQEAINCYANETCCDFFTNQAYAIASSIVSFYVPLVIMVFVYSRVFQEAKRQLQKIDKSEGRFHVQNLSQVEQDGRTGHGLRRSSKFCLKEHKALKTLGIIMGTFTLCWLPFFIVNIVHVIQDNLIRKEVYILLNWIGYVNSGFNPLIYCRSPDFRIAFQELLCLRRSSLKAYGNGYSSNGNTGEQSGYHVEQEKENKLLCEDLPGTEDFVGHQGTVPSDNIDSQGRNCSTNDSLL
D3, sequence (P19020 whole entry): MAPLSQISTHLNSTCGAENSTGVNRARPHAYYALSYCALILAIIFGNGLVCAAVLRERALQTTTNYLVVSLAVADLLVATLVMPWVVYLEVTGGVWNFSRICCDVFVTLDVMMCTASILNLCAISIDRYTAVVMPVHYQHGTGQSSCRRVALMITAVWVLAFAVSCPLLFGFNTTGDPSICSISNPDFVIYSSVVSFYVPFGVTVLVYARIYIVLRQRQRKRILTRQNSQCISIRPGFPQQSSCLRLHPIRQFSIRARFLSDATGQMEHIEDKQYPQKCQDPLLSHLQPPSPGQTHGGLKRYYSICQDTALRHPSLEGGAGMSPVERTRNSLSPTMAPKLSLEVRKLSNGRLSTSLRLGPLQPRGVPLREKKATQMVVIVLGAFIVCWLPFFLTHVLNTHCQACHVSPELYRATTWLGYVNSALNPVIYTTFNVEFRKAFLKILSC
SERT, sequence (P31645 whole entry): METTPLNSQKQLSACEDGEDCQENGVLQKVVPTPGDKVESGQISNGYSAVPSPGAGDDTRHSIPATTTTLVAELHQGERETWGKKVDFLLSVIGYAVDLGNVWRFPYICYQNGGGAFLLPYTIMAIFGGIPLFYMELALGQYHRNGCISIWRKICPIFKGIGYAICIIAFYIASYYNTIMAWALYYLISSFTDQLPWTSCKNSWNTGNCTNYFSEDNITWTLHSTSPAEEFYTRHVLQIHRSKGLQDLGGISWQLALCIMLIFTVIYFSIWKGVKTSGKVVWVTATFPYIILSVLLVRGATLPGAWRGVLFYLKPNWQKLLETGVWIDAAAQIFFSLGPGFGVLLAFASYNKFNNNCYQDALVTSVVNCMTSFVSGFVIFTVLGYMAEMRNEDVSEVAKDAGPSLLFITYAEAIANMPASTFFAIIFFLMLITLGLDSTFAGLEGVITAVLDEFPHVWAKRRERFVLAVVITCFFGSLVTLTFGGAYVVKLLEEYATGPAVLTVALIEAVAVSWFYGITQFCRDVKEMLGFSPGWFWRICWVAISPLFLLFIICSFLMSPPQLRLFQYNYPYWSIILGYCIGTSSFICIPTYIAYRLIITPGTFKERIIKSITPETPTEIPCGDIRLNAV
α1A, sequence (P35348 whole entry): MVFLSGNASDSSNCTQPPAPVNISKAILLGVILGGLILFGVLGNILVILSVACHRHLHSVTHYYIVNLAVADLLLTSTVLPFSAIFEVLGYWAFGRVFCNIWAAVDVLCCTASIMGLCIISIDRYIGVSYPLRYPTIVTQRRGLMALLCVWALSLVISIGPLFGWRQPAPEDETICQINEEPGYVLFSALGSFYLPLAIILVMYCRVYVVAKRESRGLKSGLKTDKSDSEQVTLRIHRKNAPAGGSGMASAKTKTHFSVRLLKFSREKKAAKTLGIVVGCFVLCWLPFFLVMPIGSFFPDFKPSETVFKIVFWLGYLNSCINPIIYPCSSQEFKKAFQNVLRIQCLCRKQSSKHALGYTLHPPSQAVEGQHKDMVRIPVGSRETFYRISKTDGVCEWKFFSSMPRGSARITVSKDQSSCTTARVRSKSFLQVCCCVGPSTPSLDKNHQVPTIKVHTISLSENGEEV
α2C, sequence (P18825 whole entry): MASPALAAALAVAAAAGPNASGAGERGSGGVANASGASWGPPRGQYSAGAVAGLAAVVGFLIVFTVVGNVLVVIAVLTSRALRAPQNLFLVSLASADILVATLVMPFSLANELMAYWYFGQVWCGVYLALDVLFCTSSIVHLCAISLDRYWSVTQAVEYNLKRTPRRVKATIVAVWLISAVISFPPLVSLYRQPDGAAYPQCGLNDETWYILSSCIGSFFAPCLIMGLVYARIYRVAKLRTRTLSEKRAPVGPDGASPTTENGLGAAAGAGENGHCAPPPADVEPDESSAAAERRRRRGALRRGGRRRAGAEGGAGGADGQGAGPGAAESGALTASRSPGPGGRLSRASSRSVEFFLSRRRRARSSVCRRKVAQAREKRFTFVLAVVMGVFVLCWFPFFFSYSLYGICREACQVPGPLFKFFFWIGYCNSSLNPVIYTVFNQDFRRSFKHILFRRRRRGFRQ
D5, sequence (P21918 whole entry): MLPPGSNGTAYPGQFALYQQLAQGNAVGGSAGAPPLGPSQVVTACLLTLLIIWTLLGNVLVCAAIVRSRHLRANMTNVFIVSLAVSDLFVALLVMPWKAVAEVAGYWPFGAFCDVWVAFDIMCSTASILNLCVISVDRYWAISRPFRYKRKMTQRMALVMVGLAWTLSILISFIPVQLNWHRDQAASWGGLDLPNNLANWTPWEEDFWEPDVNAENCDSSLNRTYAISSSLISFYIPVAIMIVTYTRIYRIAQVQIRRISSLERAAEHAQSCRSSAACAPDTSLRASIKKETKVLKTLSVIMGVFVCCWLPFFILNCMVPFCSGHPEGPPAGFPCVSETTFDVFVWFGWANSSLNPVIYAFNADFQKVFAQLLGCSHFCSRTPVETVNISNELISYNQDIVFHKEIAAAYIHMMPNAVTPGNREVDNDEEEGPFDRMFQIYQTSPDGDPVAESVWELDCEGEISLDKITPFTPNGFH

COc1ccc2[nH]cc(CCN(C)C)c2c1.O=C(O)C(=O)O [5-MeO-DMT, 5-Methoxy-N, N-dimethyltryptamine oxalate]
pKi (D3): < 5.00 | pKi (M2): < 5.00 | pKi (MOR): < 5.00 | pKi (β3): < 5.00 | Active parenteral dose in humans (humans): 2 to 3 mg | pKi (DAT): < 5.00 | pKi (M5): < 5.00 | pKi (sigma-1): < 5.00 | pKi (H1): 5.12 | Effect on crossings (locomotor activity) (Male Sprague–Dawley rats; Experiment 1, 0.1 mg/kg s.c. after pargyline 10 mg/kg): reduced crossings during the first half-hour, but did not increase activity during the second half-hour | Effect on spatial d (Male Sprague–Dawley rats; Experiment 1, 1.0 mg/kg s.c. after pargyline 10 mg/kg, second half-hour of session (p<0.01)): significantly reduced spatial d | Effect on spatial d (Male Sprague–Dawley rats; Experiment 1, 0.01 and 0.1 mg/kg s.c. after pargyline 10 mg/kg): no effect on spatial d | Effect on crossings (locomotor activity) (Male Sprague–Dawley rats; Experiment 1, 0.1 and 1.0 mg/kg s.c., vehicle-pretreated rats): reduced crossings | Effect on spatial d (Male Sprague–Dawley rats; [2]): post hoc analysis failed to confirm this for any specific 30-min block | Effect on crossings (locomotor activity) (Male Sprague–Dawley rats; Experiment 3, 0.3 to 3.0 mg/kg s.c. alone, first 10 min of testing (p<0.01)): significantly reduced crossings | Effect on spatial d (Male Sprague–Dawley rats; Experiment 3, 0.3 to 3.0 mg/kg s.c. alone, first or second half-hour, post hoc): failed to alter spatial d significantly | Biphasic effects on locomotor activity (Male Sprague–Dawley rats; Experiment 3, alone, up to 3 mg/kg s.c.): did not induce biphasic effects on locomotor activity | pKi (α2C): 6.69 | pKi (α1D): 6.36 | pKi (Sigma-2): 5.43 | pKi (NET): < 5.00 | pKi (M3): < 5.00 | pKi (α1A): 5.36 | pKi (D1): < 5.00 | pKi (α2A): 6.03 | pKi (KOR): < 5.00 | pKi (EP4): < 5.00 | pKi (EP3): < 5.00 | pKi (SERT): 5.44 | pKi (DOR): < 5.00 | pKi (M1): < 5.00 | pKi (M4): < 5.00 | pKi (α1B): 5.66 | pKi (β2): 5.57 | pKi (H3): < 5.00 | pKi (D2): < 5.00 | pKi [1]: 7.05 | pKi (H4): < 5.00 | pKi (D4): < 5.00 | pKi (H2): < 5.00 | pKi (D5): < 5.00 | pKi (β1): < 5.00

CN(C)CCc1c[nH]c2ccc(O)cc12 [bufotenine, 5-hydroxy-DMT]
Affinity for the 5-HT2A receptor relative to 5-MeO-DMT (5-HT2A receptor): 10 fold

C#CCN(C)Cc1ccccc1 [pargyline, pargyline hydrochloride]
Effect on spatial d (Male Sprague–Dawley rats; [2]): post hoc analysis failed to confirm this for any specific 30-min block | MAOB inhibition (MAOB): 92% | MAOA inhibition (MAOA): 78%

COc1ccc2[nH]cc(CCN(C)C)c2c1 [α,α,β,β-tetradeutero-5-MeO-DMT, α,α,β,β-Tetradeutero-5-methoxy-N,N-dimethyltryptamine (2:1) fumarate]
Ki (D3; read-out: Ki nM (±SEM), [3H]N-methyl-spiperone, cloned rat receptor): 7090 nM | Ki (H1; read-out: Ki nM (±SEM), [3H]pyrilamine, cloned human receptor): > 10000 nM | Ki (α2C; [3]): 274 nM | Ki (α1D; read-out: Ki nM (±SEM), [125I]HEAT, cloned human receptor): 202 nM | Ki (Sigma-2; read-out: Ki nM (±SEM), [3H]DTG, rat): 7170 nM | Ki (α1A; [4]): 1010 nM | Ki (α2A; [3]): 1870 nM | Ki (SERT; read-out: Ki nM (±SEM), [3H]citalopram, cloned human transporter): 2760 nM | Ki (α1B; [4]): 841 nM | Ki (β2; read-out: Ki nM (±SEM), [3H]CGP12177, cloned human receptor): 4560 nM | Ki (H2; read-out: Ki nM (±SEM), [3H]tiotidine, cloned human receptor): 7160 nM

O=C(O)/C=C/C(=O)O.[2H]C([2H])(c1c[nH]c2ccc(OC)cc12)C([2H])([2H])N(C)C.[2H]C([2H])(c1c[nH]c2ccc(OC)cc12)C([2H])([2H])N(C)C [α,α,β,β-tetradeutero-5-MeO-DMT, α,α,β,β-Tetradeutero-5-methoxy-N,N-dimethyltryptamine (2:1) fumarate]
Effect on spatial d (Male Sprague–Dawley rats; Experiment 2, 3.0 mg/kg s.c., first 30 min of the session (p<0.01)): significantly increased spatial d | Effect on spatial d (Male Sprague–Dawley rats; Experiment 2, 3.0 mg/kg s.c., second 30 min of the session (p<0.01)): significantly reduced spatial d | Effect on crossings (locomotor activity) (Male Sprague–Dawley rats; Experiment 2, 0.3, 1.0 and 3.0 mg/kg s.c., first 20 min of the session): significantly reduced crossings | Delayed increase in locomotor activity (Male Sprague–Dawley rats; Experiment 2, 0.3 and 1.0 mg/kg s.c.): Neither of the lower doses tested (0.3 and 1.0 mg/kg) induced a delayed increase in activity
